Laboratory results reported in ChEMBL document CHEMBL1143166, “Derivatives of 4-amino-6-hydroxy-2-mercaptopyrimidine as novel, potent, and selective A3 adenosine receptor antagonists” (J Med Chem, 2008).

How the values were obtained:
[1] = target: T1, Adenosine receptor A2a (Homo sapiens, UniProt P29274); assay: Displacement of [3H]NECA from human adenosine A2A receptor expressed in CHO cells at 10 uM; type: cell-based
Summary of the method: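 Membranes (80 µg) from hA2A-expressing CHO cells incubated 90 min at 25 °C in 50 mM Tris-HCl, 2 mM MgCl2, 2 U/mL ADA, pH 7.4, with 30 nM [3H]NECA and compound at 10 µM. Nonspecific binding defined with 100 µM NECA.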

[2] = target: T2, Adenosine receptor A1 (Homo sapiens, UniProt P30542); assay: Displacement of […] from human adenosine A1 receptor expressed in CHO cells; type: cell-based
T2 sequence (P30542 whole entry): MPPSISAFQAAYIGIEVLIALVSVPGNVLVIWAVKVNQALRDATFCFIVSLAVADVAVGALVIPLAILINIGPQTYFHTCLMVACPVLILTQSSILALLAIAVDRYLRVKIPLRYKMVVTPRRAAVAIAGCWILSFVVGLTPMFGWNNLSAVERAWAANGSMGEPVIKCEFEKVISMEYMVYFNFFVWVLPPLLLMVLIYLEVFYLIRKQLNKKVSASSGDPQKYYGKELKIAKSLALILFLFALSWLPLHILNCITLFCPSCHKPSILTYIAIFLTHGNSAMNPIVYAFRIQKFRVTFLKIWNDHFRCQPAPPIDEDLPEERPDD

[3] = target: T3, Adenosine receptor A2b (Homo sapiens, UniProt P29275); assay: Antagonist activity at human adenosine A2B receptor expressed in CHO cells assessed as inhibition of NECA-mediated cAMP accumulation; type: functional, cell-based
T3 sequence (P29275 whole entry): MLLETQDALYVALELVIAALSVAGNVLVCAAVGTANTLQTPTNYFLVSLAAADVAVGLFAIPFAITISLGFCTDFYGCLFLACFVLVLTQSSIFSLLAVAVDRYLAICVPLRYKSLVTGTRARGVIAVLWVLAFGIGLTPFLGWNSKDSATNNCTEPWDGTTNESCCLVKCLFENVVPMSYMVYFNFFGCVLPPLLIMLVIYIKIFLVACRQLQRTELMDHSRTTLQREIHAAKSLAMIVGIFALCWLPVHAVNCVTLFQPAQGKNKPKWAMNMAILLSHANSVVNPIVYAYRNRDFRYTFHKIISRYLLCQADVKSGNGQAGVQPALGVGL
Summary of the method: (§1)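 hA2B-transfected CHO cells grown 48 h after plating, then preincubated 15 min at 37 °C in DMEM with Ro20-1724 (20 µM) and ADA (1 U/mL). Compound (1 nM–10 µM; single-point 10 µM) given 15 min at 37 °C, then 100 nM NECA. Stopped with 0.4 N HCl, neutralized with KOH. cAMP by competitive binding to bovine adrenal binding protein with [3H]cAMP. Mean ± SEM, four experiments in triplicate.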

[4] = target: T4, Adenosine receptor A2b (Homo sapiens) (UniProt P29275); assay: Antagonist activity at human adenosine A2B receptor expressed in CHO cells assessed as inhibition of NECA-mediated cAMP accumulation at 10 uM; type: functional, cell-based; summary of the method: as §1
T4 sequence (whole entry): T3 sequence (P29275 whole entry)

[5] = target: T5, Adenosine receptor A1 (Homo sapiens) (UniProt P30542); assay: Displacement of […] from human adenosine A1 receptor expressed in CHO cells at 10 uM; type: cell-based
T5 sequence (whole entry): T2 sequence (P30542 whole entry)
Summary of the method: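 Membranes (50 µg protein) from CHO cells stably expressing hA1 incubated 180 min at 25 °C in 50 mM Tris-HCl, 2 mM MgCl2, 2 U/mL ADA, pH 7.4, with 3 nM [3H]DPCPX and compound at 10 µM. Nonspecific binding defined with 50 µM R-PIA.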

[6] = target: T1, Adenosine receptor A2a; assay: Displacement of [3H]NECA from human adenosine A2A receptor expressed in CHO cells; type: cell-based
[7] = target: T6, Adenosine receptor A3 (Homo sapiens) (UniProt P0DMS8); assay: Displacement of [125I]AB-MECA from human adenosine A3 receptor expressed in CHO cells at 1 uM; type: cell-based
T6 sequence (whole entry): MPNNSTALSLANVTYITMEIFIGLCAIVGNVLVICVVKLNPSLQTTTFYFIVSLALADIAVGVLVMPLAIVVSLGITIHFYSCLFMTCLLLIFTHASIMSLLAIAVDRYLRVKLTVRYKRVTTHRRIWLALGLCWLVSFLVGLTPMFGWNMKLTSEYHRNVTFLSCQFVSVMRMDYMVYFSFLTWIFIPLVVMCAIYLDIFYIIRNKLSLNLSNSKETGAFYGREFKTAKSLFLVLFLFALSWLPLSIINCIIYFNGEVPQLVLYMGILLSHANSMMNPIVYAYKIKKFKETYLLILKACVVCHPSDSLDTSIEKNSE

T1 sequence (P29274 whole entry): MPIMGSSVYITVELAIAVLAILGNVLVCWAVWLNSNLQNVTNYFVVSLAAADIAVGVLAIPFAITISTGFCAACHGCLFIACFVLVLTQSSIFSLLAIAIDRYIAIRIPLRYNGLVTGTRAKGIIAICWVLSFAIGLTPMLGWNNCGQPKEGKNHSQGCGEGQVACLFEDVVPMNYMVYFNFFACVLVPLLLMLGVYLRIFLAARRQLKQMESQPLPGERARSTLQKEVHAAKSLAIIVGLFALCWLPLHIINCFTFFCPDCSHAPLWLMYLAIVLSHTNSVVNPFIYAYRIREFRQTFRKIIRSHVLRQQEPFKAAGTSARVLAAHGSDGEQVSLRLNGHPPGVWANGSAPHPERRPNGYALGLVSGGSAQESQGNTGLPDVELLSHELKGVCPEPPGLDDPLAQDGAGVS

Compound | inhibition [1] [%] | Ki [2] [nM] | IC50 [3] [nM] | inhibition [4] [%] | inhibition [5] [%] | Ki [6] [nM] | inhibition [7] [%]
CCCOc1cc(NC(C)=O)nc(SCCC)n1 | 30 | 5470 | – | – | – | – | –
CCCSc1nc(NC(C)=O)cc(OC)n1 | 10 | – | – | – | 43 | – | –
COc1cc(NC(C)=O)nc(SC)n1 | 29 | – | – | – | 30 | – | 49
CCC(=O)Nc1cc(OC)nc(SC)n1 | 21 | – | – | – | 2 | – | 51
CCCOc1cc(NC(=O)CC)nc(SCCC)n1 | – | 1460 | – | – | – | 71 | –
CCCOc1cc(NC(=O)CC)nc(SC)n1 | – | – | – | – | 19 | 398 | –
CCCSc1nc(NC(C)=O)cc(OCC2CCCCC2)n1 | 33 | – | – | – | 43 | – | –
CCCOc1cc(NC(C)=O)nc(SC)n1 | – | – | – | – | 7 | 1120 | –
CCCSc1nc(NC(=O)CC)cc(OC)n1 | 4 | 486 | – | – | – | – | –

Second part, the molecule after the results:

inhibition [1] [%] | Ki [2] [nM] | IC50 [3] [nM] | inhibition [4] [%] | inhibition [5] [%] | Ki [6] [nM] | inhibition [7] [%] | Compound
27 | 2080 | > 10000 | 13 | – | – | – | CCCSc1nc(NC(C)=O)cc(OCCc2ccccc2)n1
– | 1840 | – | – | – | 4150 | – | CCCSc1nc(NC(C)=O)cc(OCc2ccccc2Cl)n1
29 | – | – | – | 46 | – | – | CCCSc1nc(NC(C)=O)cc(OCc2ccc(Cl)cc2Cl)n1
23 | – | – | – | 34 | – | – | CCCOc1cc(NC(C)=O)nc(SCc2ccccc2)n1
36 | 2440 | – | – | – | – | – | CCCSc1nc(NC(C)=O)cc(OCc2ccccc2)n1
41 | 582 | – | – | – | – | – | CCCSc1nc(NC(C)=O)cc(OCc2cccc(Cl)c2)n1
26 | – | – | – | 0 | – | – | CCCCSc1nc(NC(C)=O)cc(OCc2ccc(Cl)cc2)n1
47 | 2440 | > 10000 | 0 | – | – | – | CCCSc1nc(NC(C)=O)cc(OCc2ccc(OC)cc2)n1
43 | – | > 10000 | 0 | 17 | – | – | CCCSc1nc(NC(C)=O)cc(OCc2ccc(Cl)cc2)n1
56 | 4480 | > 10000 | 10 | – | – | – | CCSc1nc(NC(C)=O)cc(OCc2ccc(Cl)cc2)n1
